Measurements published in PMC3119342 (Chemistry & biology, 2011).
“Also recorded” adds a separate entry of the source.

Experiments:
[1] = system: PC3 cells; assay: Serum-free cell survival assay; type: cell-based, human; conditions: prostate cancer (PC3) cells; JW480 1 μM, 48 h in situ
[2] = system: PC3 cells; assay: Invasion assay; type: cell-based, human; conditions: prostate cancer (PC3) cells; JW480 1 μM, 48 h in situ
[3] = system: MAGE lipids; assay: Lipid measurements; type: cell-based, human; conditions: for MAGE lipids: prostate cancer cells (Figure S4); for MAGE lipid levels: 1 μM, 48 hr
[4] = target: T1, HSL (Mus musculus, UniProt P54310); assay: Competitive ABPP in rosiglitazone-differentiated 3T3-10T1/2 adipocyte proteome; type: biochemical
T1 sequence (P54310 1-759): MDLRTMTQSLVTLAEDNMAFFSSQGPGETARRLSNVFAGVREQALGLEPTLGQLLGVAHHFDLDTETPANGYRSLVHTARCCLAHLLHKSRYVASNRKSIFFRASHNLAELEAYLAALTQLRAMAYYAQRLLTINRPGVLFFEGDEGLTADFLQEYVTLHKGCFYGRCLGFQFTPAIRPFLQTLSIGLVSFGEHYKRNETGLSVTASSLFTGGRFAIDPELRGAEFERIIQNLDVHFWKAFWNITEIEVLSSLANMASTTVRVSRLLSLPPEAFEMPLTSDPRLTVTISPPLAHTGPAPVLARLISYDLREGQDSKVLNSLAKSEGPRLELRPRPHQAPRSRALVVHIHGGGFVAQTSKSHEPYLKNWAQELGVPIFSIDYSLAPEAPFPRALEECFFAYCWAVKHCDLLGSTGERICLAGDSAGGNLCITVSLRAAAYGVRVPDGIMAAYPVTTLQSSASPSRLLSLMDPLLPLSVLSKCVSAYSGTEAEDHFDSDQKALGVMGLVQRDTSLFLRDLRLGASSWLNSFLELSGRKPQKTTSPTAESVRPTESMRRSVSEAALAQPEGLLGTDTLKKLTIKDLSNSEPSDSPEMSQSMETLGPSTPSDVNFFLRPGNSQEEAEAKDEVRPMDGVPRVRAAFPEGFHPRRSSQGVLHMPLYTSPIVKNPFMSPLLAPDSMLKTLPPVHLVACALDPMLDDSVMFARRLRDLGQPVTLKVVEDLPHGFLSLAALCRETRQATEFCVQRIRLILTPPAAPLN

[5] = target: T2, mouse brain KIAA1363 (Mus musculus, UniProt Q8BLF1); assay: Gel-based competitive ABPP; type: biochemical; conditions: read-out: IC50 for KIAA1363, mouse brain proteome
T2 sequence (Q8BLF1 1-408): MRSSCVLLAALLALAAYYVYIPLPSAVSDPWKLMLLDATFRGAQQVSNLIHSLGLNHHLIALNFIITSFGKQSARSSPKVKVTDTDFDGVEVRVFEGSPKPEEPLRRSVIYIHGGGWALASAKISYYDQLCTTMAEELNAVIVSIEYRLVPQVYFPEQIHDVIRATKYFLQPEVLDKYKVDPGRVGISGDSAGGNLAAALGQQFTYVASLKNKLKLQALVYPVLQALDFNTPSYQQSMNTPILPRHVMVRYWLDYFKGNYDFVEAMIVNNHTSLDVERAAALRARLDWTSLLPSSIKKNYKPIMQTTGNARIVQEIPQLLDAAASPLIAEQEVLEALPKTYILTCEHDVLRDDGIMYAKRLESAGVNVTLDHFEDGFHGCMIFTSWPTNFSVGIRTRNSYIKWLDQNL

[6] = system: PC3 cells; assay: Cell migration assay; type: cell-based, human; conditions: prostate cancer (PC3) cells; JW480 1 μM, 48 h in situ
[7] = target: AChE (Mus musculus, UniProt P21836); conditions: mouse brain proteome; for IC50: read-out: IC50 for AChE, substrate acetylthiocholine
Chain of AChE (P21836 32-614): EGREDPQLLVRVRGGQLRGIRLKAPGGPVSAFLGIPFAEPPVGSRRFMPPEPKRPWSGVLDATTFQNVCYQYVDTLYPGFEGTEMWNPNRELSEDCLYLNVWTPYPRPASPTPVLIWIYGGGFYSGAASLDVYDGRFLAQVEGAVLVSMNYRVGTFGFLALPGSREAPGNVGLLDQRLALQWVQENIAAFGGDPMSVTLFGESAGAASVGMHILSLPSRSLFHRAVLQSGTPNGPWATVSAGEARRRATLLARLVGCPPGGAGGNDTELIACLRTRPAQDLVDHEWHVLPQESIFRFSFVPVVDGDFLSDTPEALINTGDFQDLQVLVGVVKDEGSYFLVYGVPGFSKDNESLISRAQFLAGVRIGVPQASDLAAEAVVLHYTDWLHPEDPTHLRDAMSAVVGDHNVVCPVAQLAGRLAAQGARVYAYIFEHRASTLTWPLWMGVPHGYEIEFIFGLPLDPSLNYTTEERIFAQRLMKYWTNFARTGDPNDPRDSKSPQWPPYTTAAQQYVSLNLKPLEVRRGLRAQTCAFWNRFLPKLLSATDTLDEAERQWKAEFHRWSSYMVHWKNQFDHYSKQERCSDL

[8] = target: T3, FAAH (Mus musculus, UniProt O08914); assay: Competitive ABPP of FAAH in mouse brain proteome; type: biochemical; conditions: gel-based competitive ABPP of a mouse brain proteome
T3 sequence (O08914 1-579): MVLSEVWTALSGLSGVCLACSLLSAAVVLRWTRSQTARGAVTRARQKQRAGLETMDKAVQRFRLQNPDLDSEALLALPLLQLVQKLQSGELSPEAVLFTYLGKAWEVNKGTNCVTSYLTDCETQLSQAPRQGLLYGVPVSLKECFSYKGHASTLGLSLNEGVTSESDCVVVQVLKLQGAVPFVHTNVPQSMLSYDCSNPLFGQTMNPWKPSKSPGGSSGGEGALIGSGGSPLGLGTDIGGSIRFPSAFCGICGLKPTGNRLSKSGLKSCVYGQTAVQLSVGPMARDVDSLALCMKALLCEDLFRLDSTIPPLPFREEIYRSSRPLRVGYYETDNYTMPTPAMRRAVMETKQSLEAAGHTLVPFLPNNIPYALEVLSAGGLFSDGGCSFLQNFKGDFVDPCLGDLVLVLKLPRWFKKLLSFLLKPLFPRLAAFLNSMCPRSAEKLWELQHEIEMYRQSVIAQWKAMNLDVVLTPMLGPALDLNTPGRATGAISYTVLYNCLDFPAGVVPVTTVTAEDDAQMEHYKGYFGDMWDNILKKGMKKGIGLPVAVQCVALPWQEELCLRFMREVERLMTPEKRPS

[9] = system: LNCaP cells; assay: Cell survival assay in LNCaP cells; type: cell-based, human; conditions: which express low levels of KIAA1363
[10] = target: T4, KIAA1363 (2-acetyl MAGE hydrolase activity) (Homo sapiens, UniProt Q6PIU2); assay: 2-Acetyl MAGE hydrolytic activity assay in prostate cancer cells; type: cell-based; conditions: 1 μM, 48 h
T4 sequence (Q6PIU2 1-408): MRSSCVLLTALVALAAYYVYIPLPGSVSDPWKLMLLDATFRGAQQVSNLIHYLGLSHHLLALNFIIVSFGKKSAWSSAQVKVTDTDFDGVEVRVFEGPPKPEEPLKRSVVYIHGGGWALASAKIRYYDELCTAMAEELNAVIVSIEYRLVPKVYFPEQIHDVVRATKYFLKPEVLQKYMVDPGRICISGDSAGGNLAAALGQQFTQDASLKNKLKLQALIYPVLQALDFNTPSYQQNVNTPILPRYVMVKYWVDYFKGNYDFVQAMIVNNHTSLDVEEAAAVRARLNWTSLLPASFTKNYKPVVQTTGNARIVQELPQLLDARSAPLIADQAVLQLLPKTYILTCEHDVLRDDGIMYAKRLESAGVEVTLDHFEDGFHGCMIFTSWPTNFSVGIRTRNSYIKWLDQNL

[11] = target: T5, brain KIAA1363 (Mus musculus, UniProt Q8BLF1); assay: Competitive ABPP of brain proteomes from inhibitor-treated mice; type: in vivo; conditions: for inhibition of brain KIAA1363: 4 hr
T5 sequence (Q8BLF1 1-408): T2 sequence (Q8BLF1 1-408)

[12] = system: PC3 tumor xenograft; assay: PC3 tumor xenograft growth in SCID mice; type: in vivo, mouse; conditions: 80 mg/kg, oral gavage, one dose per day, versus vehicle
Outline: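 PC3 cells were washed, trypsinised, resuspended serum-free at 2.0 × 10^4 cells/μL, and 100 μL was injected into the flank of C.B17 SCID mice. Dosing was once daily by oral gavage in PEG300 (4 μL/g) or vehicle, starting immediately after injection. Tumours were measured with calipers every 3 days and excised 4 hr after the final dose on day 33 for ABPP.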

[13] = target: serine hydrolase activities detected in the brain proteome (Mus musculus, UniProt P21836); conditions: brain proteome of treated mice (Figure 4C)
Chain of serine hydrolase activities detected in the brain proteome (P21836 32-614): as the sequence (P21836 32-614) above

[14] = system: serine hydrolase activities detected in PC3 cells; assay: Competitive ABPP-MudPIT of PC3 cells treated in situ; type: cell-based, human; conditions: 1 μM in situ, ~30 serine hydrolase activities
[15] = target: T6, KIAA1363 (Homo sapiens, UniProt Q6PIU2); assay: Gel-based competitive ABPP in PC3 cell proteomes; type: biochemical; conditions: read-out: IC50 for human KIAA1363, in vitro treatment
T6 sequence (Q6PIU2 1-408): T4 sequence (Q6PIU2 1-408)

[16] = target: T6, KIAA1363; assay: Gel-based competitive ABPP in living PC3 cells; type: cell-based; conditions: for IC50: read-out: IC50 for KIAA1363
[17] = system: other mouse brain serine hydrolases; assay: Gel-based competitive ABPP, other serine hydrolases of mouse brain proteome; type: biochemical

`CCCCOC[C@H]1CCCC[C@H]1COCCNC(=O)Oc1ccccc1F` [AS115, reference compound] was tested, and the “survival in serum-free media” value [1] was “also observed”, the invasion [2] was “also observed” and the MAGE lipids [3] was “reductions”.
In the case of `COc1ccc(CNC(=O)Oc2cccc3c2OC(C)(C)C3)cc1` [JW148], the “survival in serum-free media” value [1] is reported as “also observed”, the “cross-reactivity with HSL” value [4] is reported as “cross-reactivity” and the IC50 [5] is reported as about 200 nM. The invasion [2] was “also observed”, the migration [6] was “also observed” and the “cross-reactivity with AChE” value [7] was “cross-reactivity”. For the same molecule, the IC50 [7] was 1000 nM, the MAGE lipids [3] was “reductions” and the “selectivity for KIAA1363 compared to FAAH” value [8] was “good selectivity”.
For `CC(C)c1ccccc1OC(=O)NCCc1ccc2ccccc2c1` [JW480], the “survival in LNCaP cells” value [9] was “did not affect”, the “survival in serum-free media” value [1] was “reductions; also recorded: reduced” and the “cross-reactivity with HSL” value [4] was “negligible cross-reactivity”. For the same molecule, the “2-acetyl MAGE hydrolase activity” value ([10]; DU145 cells) was “completely blocked; also recorded: ablates”, the “2-acetyl MAGE hydrolase activity” value ([10]; PC3 cells) was “completely blocked; also recorded: ablates” and the “time of full inhibition of KIAA1363 in mice” value ([11]; following a single administration, orally active) was “at least 24 hrs”. For the same molecule, the “inhibition of brain KIAA1363” value ([11]; mice, 5 mg/kg i.p.) was “complete inhibition”, the “inhibition of brain KIAA1363” value ([11]; mice, 20 mg/kg oral) was “complete inhibition” and the “time inhibition of KIAA1363 was maintained in vivo” value ([11]; mice, single administration, 20 mg/kg, oral) was “up to 24 hr”. For the same molecule, the PC3 tumor growth [12] was “significantly impaired; also recorded: significantly reduces”, the “cross-reactivity with AChE by competitive ABPP-MudPIT” value [13] was “negligible cross-reactivity” and the invasion [2] was “reductions; also recorded: reduced”. For the same molecule, the migration [6] was “reductions; also recorded: reduced”, the “off-target activity across serine hydrolases by ABPP-MudPIT” value [14] was “no off-target activity; also recorded: only KIAA1363 was inhibited” and the “cross-reactivity with AChE” value [7] was “negligible cross-reactivity”. The IC50 [7] was over 100000 nM, the MAGE lipid levels ([3]; DU145 cells) was “significant reductions; also recorded: significantly reduces” and the MAGE lipid levels ([3]; PC3 cells) was “significant reductions; also recorded: significantly reduces”. The IC50 [15] was 12 nM, the “time in situ inhibition of KIAA1363 was maintained” value ([16]; 1 μM, in situ) was “at least 48 hr” and the IC50 ([16]; PC3 cells, in situ) was 6 nM. For the same molecule, the IC50 ([16]; living PC3 cells, in situ treatment, presence or absence of 10% fetal calf serum) was 6 to 12 nM and the “cross-reactivity with other mouse brain serine hydrolases” value [17] was “negligible cross-reactivity”.
In the case of `CC1(C)Cc2cccc(OC(=O)NCc3ccc(F)cc3)c2O1` [WWL38], the “cross-reactivity with HSL” value [4] is reported as “cross-reactivity”, the IC50 [5] is reported as about 200 nM and the “cross-reactivity with AChE” value [7] is reported as “cross-reactivity”. For the same molecule, the “selectivity for KIAA1363 compared to FAAH” value [8] was “good selectivity”.
